This note sets out measurements from ChEMBL document CHEMBL3877257, “New isoxazolidinone and 3,4-dehydro-β-proline derivatives as antibacterial agents and MAO-inhibitors: A complex balance between two activities” (Eur J Med Chem, 2016).

The structures appear in SMILES notation. In brackets after ≈: the same amount, converted by molar mass.

For data set [1], the system named is Staphylococcus aureus. The data set is described as follows: Antibacterial activity against Staphylococcus aureus clinical isolate after 18 to 24 hrs by broth microdilution method. In kind it is functional. In outline: (§1)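 Broth microdilution per CLSI: serial 2-fold dilutions in Mueller-Hinton broth, compounds dissolved in DMSO; equal volume of inoculum at 1x10^6 CFU/mL added to each well; 37 C for 18-24 h. MIC = lowest concentration with no visible turbidity. Clinical S. aureus strains (MRSA and MSSA) were 12 recent isolates with characterized susceptibility.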
A general note: Broth dilution looks for growth in wells or tubes with falling amounts of substance.

Data set [2] can be described thus: Cytotoxicity against human HepG2 cells assessed as decrease in cell viability at 10 ug/mL after 24 hrs by prestoblue assay. In kind it is toxicity, cell-based. To be noted: hepg2, 24 h. In outline: (§2)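 HepG2 grown in DMEM with 10% heat-inactivated FBS on collagen; seeded at 45,000 cells/cm2, treated two days later for 24 h across 10-100 µg/mL. Viability read with resazurin-based PrestoBlue, 1 h at 37°C, absorbance 570 nm (reference 600 nm). Mean ± SEM, three experiments in triplicate, Student's t test.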

Data set [3] deals with HepG2. In words: Inhibition of MAO activity in human HepG2 cells at 10 ug/mL after 24 hrs by spectrophotometric method. In kind it is cell-based. The essentials: (§3)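 HepG2 on collagen, seeded at 45,000 cells/cm2, dosed two days later at 10-100 µg/mL for 24 h. Lysate MAO was measured by Amplex Red/HRP H2O2 detection, 30 min at room temperature, absorbance 570 nm. Mean ± SEM of three experiments in triplicate.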

Data set [4] concerns HepG2. The data set is described as follows: Inhibition of MAO activity in human HepG2 cells at 100 ug/mL after 24 hrs by spectrophotometric method. In kind it is cell-based. In outline:
as §3

Data set [5] can be described thus: Cytotoxicity against human HepG2 cells assessed as cell viability at 100 ug/mL after 24 hrs by prestoblue assay. In kind it is toxicity, cell-based. To be noted: read-out: Activity. The essentials:
as §2

The test system of the next data set is Enterococcus faecalis. In words: Antibacterial activity against Enterococcus faecalis ATCC 29212 after 18 to 24 hrs by broth microdilution method. In kind it is functional. The essentials: as §1
Data set [6] deals with Staphylococcus aureus. The data set is described as follows: Antibacterial activity against Staphylococcus aureus ATCC 29213 after 18 to 24 hrs by broth microdilution method. In kind it is functional. In outline:
as §1

The MIC is the lowest concentration found to suppress growth. Low readings indicate inhibition by little substance, high ones a need for much substance. For orientation: MIC50 means an inhibitory concentration at the 50% level, which refers to growth in some studies and to a panel of isolates in others. Read a low MIC50 as greater potency. Usually MIC90 stands for the lowest concentration that inhibits either 90% of growth or 90% of the strains tested, depending on the study. Higher therefore signals weaker potency. As a reminder, the inhibition is the relative decrease from the control value, in per cent. Lower therefore signals little suppression.

As for `CCNC(=O)C1=CCN(C(=O)c2ccc(N3CCOCC3)c(F)c2)[C@H]1C(C)C`, the minimum inhibitory concentration (MIC) in the data set on Staphylococcus aureus [1], with Enterococcus faecalis and in the data set on Staphylococcus aureus [6] was above 128 µg/mL throughout. This molecule registered an MIC50 against Staphylococcus aureus [1] above 128 µg/mL. Besides, in the data set with Staphylococcus aureus [1], the MIC90 is above 128 µg/mL. The Activity result in data set [2] is reported as “Non-Toxic”. The inhibition came out at 25% with HepG2 [3] and 45% with HepG2 [4]. Also, the viability at 24 h, 100 ug/mL in data set [5] was 20%.

Regarding `CCNC(=O)C1C(=O)ON(C(=O)c2ccc(N3CCOCC3)c(F)c2)C1C(C)C` (stereo not drawn), the MIC against Staphylococcus aureus [1], against Enterococcus faecalis and against Staphylococcus aureus [6] was above 128 µg/mL in each case. The molecule also registered an MIC50 in the data set on Staphylococcus aureus [1] above 128 µg/mL. For the same molecule, in the data set on Staphylococcus aureus [1], the MIC90 is above 128 µg/mL. For the same molecule, the Activity result in data set [2] is “Non-Toxic”. The inhibition was found to be 25% with HepG2 [3] and 45% with HepG2 [4]. For the same molecule, the viability at 24 h, 100 ug/mL in data set [5] amounted to 10%.

Turning to `CCNC(=O)C1C(=O)ON(C(=O)c2ccc(N3CCOCC3)c(F)c2)C1C1CCCCC1` (stereo not drawn), the MIC in the data set on Staphylococcus aureus [1] is 32 to 128 µg/mL (≈ 71.5 to 286 µM); in the data set on Enterococcus faecalis, above 128 µg/mL; in the data set on Staphylococcus aureus [6], above 128 µg/mL. In the data set with Staphylococcus aureus [1], the MIC50 came out at 64 µg/mL (≈ 143 µM). In the data set with Staphylococcus aureus [1], this molecule yielded an MIC90 above 128 µg/mL. Besides, in data set [2], the Activity result is on record as “Non-Toxic”. Further, the figures for the inhibition in the data set with HepG2 [3] and with HepG2 [4] were 25% and 45%, respectively. Moreover, in data set [5], the viability at 24 h, 100 ug/mL turned out to be 10%.

In the data set with Staphylococcus aureus [1], `CCNC(=O)C1=CCN(C(=O)c2ccc(N3CCOCC3)c(F)c2)[C@@H]1C(C)C` came in with a minimum inhibitory concentration (MIC) above 128 µg/mL, an MIC50 above 128 µg/mL and an MIC90 above 128 µg/mL. In data set [2], the Activity entry is “Non-Toxic”. For the same molecule, in data set [5], the viability at 24 h, 100 ug/mL came to 10%. The minimum inhibitory concentration (MIC) against Enterococcus faecalis is above 128 µg/mL. In the data set on Staphylococcus aureus [6], this molecule returned a minimal inhibitory concentration (MIC) above 128 µg/mL.

For `CC(=O)NC[C@H]1CN(c2ccc(N3CCOCC3)c(F)c2)C(=O)O1` [LINEZOLID], in the data set with Staphylococcus aureus [1], the MIC was 1 to 4 µg/mL (≈ 2.96 to 11.9 µM), the MIC50 was 2 µg/mL (≈ 5.93 µM) and the MIC90 is 2 µg/mL (≈ 5.93 µM). For the same molecule, the inhibition in the data set with HepG2 [4] was 15%.
